ChEMBL document CHEMBL1141446, “Uncovering biosynthetic potential of plant-associated fungi: effect of culture conditions on metabolite production by Paraphaeosphaeria quadriseptata and Chaetomium chiversii” (J Nat Prod, 2007)
The source made the active and inactive calls. The rule behind the calls is not given here.

Assays:
SF-268 = experiment: Antiproliferative activity against human SF268 cells by MTT assay; assay type: functional, cell-based
How it was run: (§1)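 Cells were exposed for 72 h to serial dilutions of test compound in RPMI 1640 supplemented with 10% fetal bovine serum. Viability was read by MTT assay, and IC50 was taken as the concentration giving 50% inhibition of proliferation/survival. A positive control was run alongside.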

Mus musculus = species: Mus musculus; experiment: Induction of heat shock in mouse 3T3-Y9/B12 reporter cells at 5 uM by heat shock induction assay; assay type: functional
MCF7 = experiment: Antiproliferative activity against human MCF7 cells by MTT assay; assay type: functional, cell-based; how it was run: as §1
NCI-H460 = experiment: Antiproliferative activity against human NCI-H460 cells by MTT assay; assay type: functional, cell-based; how it was run: as §1

SMILES | IC50 (SF-268) [µM] | Activity (Mus musculus) | IC50 (MCF7) [µM] | IC50 (NCI-H460) [µM]
C[C@@H]1C[C@H]2O[C@@H]2C[C@H](O)/C=C/C(=O)Cc2cc(O)cc(O)c2C(=O)O1 | 0.55 | Active | 0.15 | 0.3
C[C@@H]1C[C@H]2O[C@@H]2/C=C\C=C\C(=O)Cc2c(Cl)c(O)cc(O)c2C(=O)O1 |  | Active |  | 
COc1cccc2c1C(=O)c1c(O)c3c(c(O)c1C2=O)C[C@@](O)(C(=O)CO)C[C@@H]3O[C@H]1C[C@H](N)[C@H](O)[C@H](C)O1 [DOXORUBICIN] |  |  |  | 0.01
C[C@@H]1C[C@H]2O[C@@H]2CC/C=C/C(=O)Cc2cc(O)cc(O)c2C(=O)O1 [MONOCILLIN III] | 0.3 | Active | 0.4 | 0.5
C[C@@H]1C[C@H]2O[C@@H]2/C=C\C=C\C(=O)Cc2cc(O)cc(O)c2C(=O)O1 [MONOCILLIN I] | 0.72 | Active | 0.6 | 0.35
